The record followed here is ChEMBL document CHEMBL1145978, “New N-n-propyl-substituted 3-aryl- and 3-cyclohexylpiperidines as partial agonists at the D4 dopamine receptor” (J Med Chem, 2003).

SMILES strings stand for the structures.

Experiment [1] has as its target T1, D(2) dopamine receptor (Bos taurus, UniProt P20288). In words: Affinity for Dopamine receptor D2 using [3H]YM-09151-2 was carried out on bovine retinal membrane preparations (low-affinity). Set-up: species or system Retina. The method in brief:
(§1)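 Retinal membranes were prepared in Tris/EDTA/Ca/Mg/K/NaCl saline, pH 7.4, at about 4 mg wet tissue/mL. They were incubated with 0.1 nM [3H]-YM-09-151-2 at 30 °C for 60 min, in duplicate, with 2 mM DA defining nonspecific binding, followed by rapid filtration. Displacement curves were fitted to a two-site model, giving high- and low-affinity Ki from IC50 using Kd 0.4 nM.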

The target in experiment [2] is T1, D(2) dopamine receptor. Nature of the experiment: Affinity for Dopamine receptor D2 using [3H]-YM-09151-2 was carried out on bovine striatal membrane preparations. Details: species or system Striatum. In outline: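 Competition binding on bovine striatal membranes: homogenised in Tris 50, EDTA 1, CaCl2 1.5, MgCl2 4, KCl 5, NaCl 120 mM, pH 7.4; centrifuged 48 000 g, 20 min, 4 °C, washed, used at ~1.25 mg wet tissue/mL. 0.1 nM [3H]-YM-09-151-2 (Kd 0.4 nM), 60 min at 30 °C, duplicates; nonspecific with 2 mM DA; vacuum filtration; Ki from IC50.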

Another experiment addresses D(1A) dopamine receptor (Bos taurus, UniProt Q95136). Nature of the experiment: Affinity for Dopamine receptor D1 using [3H]SCH-23390 was carried out on bovine retinal membrane preparations. Set-up: species or system Retina. The method in brief: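 Bovine retinal membranes were homogenized in Tris 50 mM, EDTA 1, CaCl2 1.5, MgCl2 4, KCl 5, NaCl 120 mM, pH 7.4, and used at about 4 mg wet tissue/mL. They were incubated with 0.5 nM [3H]-SCH23390 for 20 min at 30 °C, in duplicate. Nonspecific binding was set with 2 mM DA, and bound ligand was separated by vacuum filtration. Ki was derived from IC50 using Kd 2 nM.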

For experiment [3], the target named is T1, D(2) dopamine receptor. Nature of the experiment: Affinity for Dopamine receptor D2 using [3H]YM-09151-2 was carried out on bovine retinal membrane preparations (high-affinity). Details: species or system Retina. The method in brief: as §1

Chain of D(1A) dopamine receptor (Q95136 whole entry): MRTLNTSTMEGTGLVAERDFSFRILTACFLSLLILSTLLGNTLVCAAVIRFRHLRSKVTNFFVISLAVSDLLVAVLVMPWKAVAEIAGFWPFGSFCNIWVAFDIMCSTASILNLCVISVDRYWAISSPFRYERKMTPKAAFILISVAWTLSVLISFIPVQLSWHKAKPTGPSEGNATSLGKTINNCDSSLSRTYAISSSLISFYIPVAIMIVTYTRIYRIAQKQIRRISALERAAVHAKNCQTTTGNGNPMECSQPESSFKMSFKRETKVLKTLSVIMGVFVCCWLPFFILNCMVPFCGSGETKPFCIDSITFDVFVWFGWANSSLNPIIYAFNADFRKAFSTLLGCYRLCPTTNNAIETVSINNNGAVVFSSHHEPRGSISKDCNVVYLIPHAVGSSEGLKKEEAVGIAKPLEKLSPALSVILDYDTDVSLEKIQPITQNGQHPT
T1 sequence (P20288 whole entry): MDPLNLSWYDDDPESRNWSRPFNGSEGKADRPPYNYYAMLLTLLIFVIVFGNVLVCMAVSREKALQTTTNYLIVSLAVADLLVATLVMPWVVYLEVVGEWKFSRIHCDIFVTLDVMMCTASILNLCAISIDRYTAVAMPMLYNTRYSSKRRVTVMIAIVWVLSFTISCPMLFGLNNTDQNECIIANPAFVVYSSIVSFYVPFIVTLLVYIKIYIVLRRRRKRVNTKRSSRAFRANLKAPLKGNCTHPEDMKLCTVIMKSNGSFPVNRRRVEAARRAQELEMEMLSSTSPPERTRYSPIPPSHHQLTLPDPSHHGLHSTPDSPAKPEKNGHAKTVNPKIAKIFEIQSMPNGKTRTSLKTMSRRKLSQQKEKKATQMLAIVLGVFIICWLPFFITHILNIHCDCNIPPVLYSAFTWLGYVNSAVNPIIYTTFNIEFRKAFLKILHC

Take `CCCN1CCCC(C2CCCCC2C)C1` (centres undefined): the Ki was 43.2 µM at D(2) dopamine receptor [1], 0.42 µM at D(2) dopamine receptor [2], more than 10 µM on D(1A) dopamine receptor and 0.026 µM on D(2) dopamine receptor [3].

In the case of `CCCN1CCCC(C2CCCCC2)C1` (centres undefined), the Ki at D(2) dopamine receptor [1] was 24.9 µM; on D(2) dopamine receptor [2], 14.4 µM; at D(1A) dopamine receptor it was more than 10 µM; at D(2) dopamine receptor [3], 0.004 µM.

Regarding `CCCN1CCCC(c2ccc(C)cc2)C1` (centres undefined), the inhibitory constant (Ki) is 35.4 µM at D(2) dopamine receptor [1], 13.8 µM at D(2) dopamine receptor [2], more than 10 µM on D(1A) dopamine receptor and 0.044 µM at D(2) dopamine receptor [3].

In the case of `CCCN1CCCC(c2cccc(C)c2)C1` (centres undefined), the Ki at D(2) dopamine receptor [1] is 15.9 µM; on D(1A) dopamine receptor, more than 10 µM; on D(2) dopamine receptor [3], 0.042 µM.

In the case of `CCCN1CCCC(c2ccccc2)C1` (centres undefined), the inhibitory constant (Ki) on D(2) dopamine receptor [1] was 43.7 µM; on D(2) dopamine receptor [2], 10.8 µM; at D(1A) dopamine receptor, more than 10 µM; at D(2) dopamine receptor [3], 0.039 µM.

Take `CCCN1CCCC(C2CCC(C)CC2)C1` (centres undefined): the inhibitory constant (Ki) was 64 µM at D(2) dopamine receptor [1], 20 µM on D(2) dopamine receptor [2], more than 10 µM at D(1A) dopamine receptor and 0.004 µM at D(2) dopamine receptor [3].

Take `CCCN1CCCC(C2CCCC(C)C2)C1` (centres undefined): the inhibition constant Ki was 27 µM on D(2) dopamine receptor [1], 10 µM at D(2) dopamine receptor [2], more than 10 µM on D(1A) dopamine receptor and 0.005 µM at D(2) dopamine receptor [3].

As to `CCCN1CCCC(c2ccccc2C)C1` (centres undefined), the Ki was 26.7 µM on D(2) dopamine receptor [1], 1.51 µM on D(2) dopamine receptor [2], more than 10 µM on D(1A) dopamine receptor and 0.449 µM at D(2) dopamine receptor [3].

Take `CCCN1CCCC(c2ccc(C)c(C)c2)C1` (centres undefined): the Ki at D(2) dopamine receptor [1] is 7.6 µM; on D(2) dopamine receptor [2], 8.1 µM; at D(1A) dopamine receptor it was more than 10 µM; at D(2) dopamine receptor [3], 0.027 µM.

`Cc1cccc(C(=O)NCN2CCN(c3ccccc3C#N)CC2)c1` [PD-168,077]: the inhibition constant (Ki) at D(2) dopamine receptor [1] was 6.3 µM; at D(2) dopamine receptor [2], 18.3 µM; on D(1A) dopamine receptor, more than 10 µM; at D(2) dopamine receptor [3], 0.025 µM.

Broadly, the Ki is a dissociation constant, usually derived from enzyme kinetics or from competition with a known ligand.
